Results as given in article PMC5484360 (Journal of Applied Toxicology, 2017).
Where two headings read alike, the source gives them in different places.

Assays:
[1] = assay type: in vitro ADME; conditions: Protocol 1, pig skin, 30 min exposure, infinite dose, mean (%CV)
Procedure, shortened: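 Pig skin was shaved, trimmed to 2–3 mm and defatted, then mounted as 32 mm discs in Franz cells over 9 g l–1 NaCl and equilibrated 1 h at 32°C with stirring. Infinite dose (350 μl cm–2), 30 min exposure, excess removed, then 15 weighed tape strips over 18 mm, extracted with methanol. HSC came from TEWL; depth profiles were fitted to Fick's 2nd-law solution for KSC/v and DSC/HSC².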

[2] = assay type: in vitro ADME, human; conditions: Protocol 2B; for Jss (steady state flux through the SC) / kp (permeation coefficient) / Mass balance / tlag (lag time): human SC; for Mass balance: 22 h; for tlag (lag time): from non-linear regression of cumulative amount penetrated vs. time
Procedure, shortened: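 Isolated SC on 0.22 μm SuPor membrane, thickness by digital micrometer; flow-through cells at 32°C, stirred, receptor DPBS+ at 25 μl/min, equilibrated ≥30 min before dosing; 22 h occluded incubation; donor sampled pre/post; SC dissolved in 1M NaOH, radioactivity counted with washes for mass balance. Jss from earliest linear slope, membrane-corrected; kp = Jss/C; KSC/v·HSC and DSC/HSC² by non-linear Fick's-second-law fit of cumulative absorbed vs time.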

[3] = assay type: in vitro ADME, human
[4] = human skin, Equation (10) non-linear regression, mean (%CV)
[5] = Protocol 1, human skin, 30 min exposure, infinite dose, mean (%CV)

| DSC/HSC ^2 [1] | KSC/v [1] | KSC/v ([1]; listed as 7‐EC) | Jss (steady state flux through the SC) [2] [ng/cm^2] | kp (permeation coefficient) [2] [×10⁻⁶ cm/s] | Mass balance [2] [%] | tlag (lag time) [2] [h] | DSC/HSC ^2 [2, 4] | KSC/v [2, 4] | DSC/HSC ^2 [3, 5] | KSC/v [3, 5] | KSC/v ([3]; Protocol 1, human skin, 30 min exposure, infinite dose, mean (%CV), listed as 7‐EC) | KSC/v ([3]; Protocol 1, single human donor in duplicate, 30 min exposure) | KSC/v ([3]; Protocol 1, single human donor in duplicate, 90 min exposure) | KSC/v ([1]; listed as caffeine) | KSC/v ([3]; Protocol 1, human skin, 30 min exposure, infinite dose, mean (%CV), listed as caffeine) | Structure (SMILES) |
| --- | --- | --- | --- | --- | --- | --- | --- | --- | --- | --- | --- | --- | --- | --- | --- | --- |
| 0.10 (44%) h^‐1 | 89.5 (4.6%) | 89.5 | 225 | 0.095 ± 0.188 | 97.3 ± 1.4 | 0.001 ± 0.004 | 0.078 (26%) h^‐1 | 0.019 (34%) | 0.030 (55%) h^‐1 | 39.5 (19%) | 39.5 | 34.5 ± 6.4 | 46.0 ± 1.4 |  |  | CCOc1ccc2ccc(=O)oc2c1 [7‐Ethoxycoumarin] |
|  | 1.27 (31%) |  | 1261429 | 0.154 ± 0.111 | 99.7 ± 1.3 | 1.82 ± 1.02 |  | 2.63 (70%) |  | 2.68 (20%) |  |  |  | 1.27 | 2.68 | Cn1c(=O)c2c(ncn2C)n(C)c1=O [Caffeine] |
|  |  |  | 2699031 | 0.233 ± 0.133 | 99.2 ± 2.5 | 2.13 ± 0.16 |  |  |  |  |  |  |  |  |  | Oc1cccc(O)c1 [Resorcinol] |
